According to PMC7699451 (Drug Design, Development and Therapy, 2020):
Read-outs that look alike come from different tables or passages of the source.

What was measured:
[1] = Plasma pharmacokinetics at steady-state, LC-MS/MS, noncompartmental analysis; format: in vivo, human; conditions: for MR, metabolic ratio (AUCτ,ss of metabolite/AUCτ,ss of parent) / AUCτ,ss / Cmax,ss / CLss/F / Ctrough,ss: mean ± SD, N = 34
Outline: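 Oral DPP-4 inhibitor 5 mg once daily, alone for 7 days or with sulfonylurea 4 mg. Plasma was sampled pre-dose and at 1, 2, 3, 4, 5, 6, 8 and 12 h at steady state, spun at 1900 g (4°C, 10 min) and frozen below −70°C. LC-MS/MS was linear over 0.1–60 μg/L. Noncompartmental analysis: Cmax,ss observed; AUCτ,ss and CLss by the linear-log trapezoidal method.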

[2] = Urinary excretion of evogliptin at steady-state; format: in vivo, human; conditions: for CL renal: human, urine and plasma, oral
Outline: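 At steady state of oral DPP-4 inhibitor 5 mg once daily, urine was collected over 0–24 h and frozen below −70°C. Parent drug was measured by LC-MS/MS (linear 5–50,000 μg/L). feτ,ss was the amount excreted unchanged divided by that day's dose. Renal clearance was the amount excreted divided by plasma AUCτ,ss.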

CYP enzymes = conditions: ref unpublished in-house data; cited from earlier work
[3] = cited from earlier work
serum glucose = assay: Oral glucose tolerance test, serum glucose; format: in vivo, human; conditions: OGTT 75 g glucose, steady-state, mean ± SD, N = 34
Outline: (§1)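 Healthy Korean men aged 19–45 years (BMI 18–27 kg/m2) in a randomized, open-label, 3-period crossover study. Treatments were oral once daily: DPP-4 inhibitor 5 mg, sulfonylurea 4 mg, or both. After an overnight fast, subjects took 75 g glucose; serum glucose and insulin were sampled at 0, 0.25, 0.5, 1, 1.5, 2 and 3 h, at baseline (day −1) and at steady state. Peaks were read directly; areas used the linear trapezoidal method. Δ values subtracted baseline at each time point.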

[4] = Safety and tolerability, adverse events; format: in vivo, human
Outline: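 Adverse events, physical examinations, vital signs, 12-lead ECG and clinical laboratory tests were monitored throughout the crossover study in dosed healthy men. Investigators assessed whether each adverse event was related to treatment.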

serum insulin = assay: Oral glucose tolerance test, serum insulin; format: in vivo, human; conditions: OGTT 75 g glucose, steady-state; mean ± SD; N = 34
Outline: as §1

[5] = EVO+GLI: evogliptin 5 mg and glimepiride 4 mg once daily
[6] = EVO+GLI: evogliptin 5 mg and glimepiride 4 mg once daily, plasma
[7] = EVO: evogliptin 5 mg once daily
[8] = EVO: evogliptin 5 mg once daily, plasma
[9] = GLI: glimepiride 4 mg once daily
[10] = GLI: glimepiride 4 mg once daily, plasma

Row | MR, metabolic ratio (AUCτ,ss of metabolite/AUCτ,ss of parent) [1, 5] | AUCτ,ss [1, 6] | Cmax,ss [1, 6] | MR, metabolic ratio (AUCτ,ss of metabolite/AUCτ,ss of parent) [1, 7] | AUCτ,ss [1, 8] | Cmax,ss [1, 8] | CLss/F [1, 5] | Ctrough,ss [1, 6] | half-life ([1]; human, plasma, oral) [h] | Structure (SMILES) | 2 h PBG, 2 hour postprandial blood glucose (serum glucose) | AUGC, area under the serum glucose-time curve (serum glucose) [mg·h/dL] | ΔAUGC, difference in the area under the serum glucose-time curve from baseline (serum glucose) | ΔGmax, difference in maximum serum glucose level from baseline (serum glucose) | AUEC, area under the serum insulin-time curve (serum insulin) | Emax, maximum serum insulin level (serum insulin) | ΔAUEC, difference in the area under the serum insulin-time curve from baseline (serum insulin) | ΔEmax, difference in maximum serum insulin level from baseline (serum insulin) | also measured
1 | 0.09 ± 0.02 (0.04–0.13) | 10.1 ± 2.8 (5.5–17) μg·h/L | 0.7 ± 0.2 (0.4–1.0) μg/L | 0.09 ± 0.02 (0.03–0.12) | 9.8 ± 2.4 (6.3–14.6) μg·h/L | 0.7 ± 0.2 (0.4–1.2) μg/L |  |  |  | CC(C)(C)OC[C@@H]1C(=O)NCCN1C(=O)C[C@H](N)[C@@H](O)c1cc(F)c(F)cc1F [Evogliptin M7, 4(S)-hydroxyevogliptin] |  |  |  |  |  |  |  |  | 
2 | 0.1 ± 0.02 (0.05–0.13) | 10.4 ± 2.5 (6–17) μg·h/L | 0.6 ± 0.2 (0.3–1) μg/L | 0.09 ± 0.02 (0.04–0.13) | 10.3 ± 2.1 (6.8–14.7) μg·h/L | 0.6 ± 0.2 (0.4–1.1) μg/L |  |  |  | CC(C)(C)OC[C@@H]1C(=O)NCCN1C(=O)C[C@H](N)[C@H](O)c1cc(F)c(F)cc1F [Evogliptin M8, 4(R)-hydroxyevogliptin] |  |  |  |  |  |  |  |  | 
3 |  |  |  |  |  |  | 46.9 ± 8.3 (28.4–62.4) L/h | 3.1 ± 0.7 (2.2–5.1) μg/L | 23.6 ± 5.9 | CC(C)(C)OC[C@@H]1C(=O)NCCN1C(=O)C[C@H](N)Cc1cc(F)c(F)cc1F [Evogliptin, evogliptin] | 114.7 ± 17.3 (83–164) mg/dL | 334.9 | −35.8 ± 39.2 (−137.6–18.5) mg·h/dL | −53.2 ± 32 (−162– −12) mg/dL | 91.1 ± 48.6 (31.4–265) μIU·h/mL | 53.1 ± 25.2 (16.3–124.2) μIU/mL | −19.2 ± 46.6 (−179.9–36.1) μIU·h/mL | −20.4 ± 35.5 (−142.5–21.7) μIU/mL | feτ,ss, fraction excreted unchanged in urine during the dosing interval ([2]; EVO: evogliptin 5 mg once daily, urine 0–24 h, mean ± SD, N = 34): 19.1 ± 7.2 (6.7–43.9) %; CL renal [2]: 148 mL/min; CL renal ([2]; 5 mg): 140 mL/min; Induction or inhibition of CYP enzymes (CYP enzymes): did not induce or inhibit CYP enzymes; Tmax, time to reach maximal plasma concentration ([3]; after oral administration): approximately 5 h; Gmax, maximum serum glucose level (serum glucose; healthy male subjects): 136.7 mg/dL; AUGC, area under the serum glucose-time curve (serum glucose; listed as EVO): 334.9 ± 31.7 (260–406.5) mg·h/dL; Diarrhea: number of subjects who reported adverse drug reactions (number of ADRs) ([4]; N = 35): 1 (1); CLss/F [1, 7]: 45.6 ± 7.5 (26.5–56.1) L/h; Ctrough,ss [1, 8]: 3.3 ± 0.7 (2.2–5.6) μg/L; Day on which steady-state was achieved ([1]; evogliptin 5 mg once daily): 4 days; Tmax ([1]; human, plasma, oral): 3.5 h; AUC ([1]; human, plasma, oral, 5 mg): 0.113 ± 0.0216 µg·h/mL; Cmax ([1]; human, plasma, oral, 5 mg): 0.0067 ± 0.0014 µg/mL; half-life ([1]; human, plasma, oral, 5 mg): 28.4 ± 8.9 h
4 | 0.39 ± 0.1 (0.19–0.62) | 652.6 ± 197.7 (387–1331.4) μg·h/L | 84.2 ± 19 (55.8–137) μg/L |  |  |  |  |  |  | CCC1=C(C)CN(C(=O)NCCc2ccc(S(=O)(=O)NC(=O)NC3CCC(CO)CC3)cc2)C1=O (stereo not drawn) [Glimepiride M1, hydroxyglimepiride] |  |  |  |  |  |  |  |  | MR, metabolic ratio (AUCτ,ss of metabolite/AUCτ,ss of parent) [1, 9]: 0.4 ± 0.11 (0.2–0.63); AUCτ,ss [1, 10]: 611.9 ± 180.7 (309.4–1179.5) μg·h/L; Cmax,ss [1, 10]: 81.3 ± 20.6 (47.7–135.3) μg/L
5 |  |  |  |  |  |  | 2.5 ± 0.8 (1.2–4.5) L/h | 4.2 ± 6.3 (0–24.7) μg/L | 4.2 ± 2 | CCC1=C(C)CN(C(=O)NCCc2ccc(S(=O)(=O)NC(=O)N[C@H]3CC[C@H](C)CC3)cc2)C1=O [Glimepiride, glimepiride] | 94.7 ± 23.9 (44–140) mg/dL | 291.8 | −67.5 ± 60 (−179.6–69.4) mg·h/dL | −68.9 ± 25.1 (−129– −22) mg/dL | 141.7 ± 65.5 (40.7–318.2) μIU·h/mL | 86.4 ± 43.8 (29.7–248.4) μIU/mL | 17.9 ± 60.1 (−174.5–157.2) μIU·h/mL | 12.9 ± 45.2 (−109.2–122.1) μIU/mL | Tmax ([3]; after oral administration): ≤ 3 h; half-life [3]: 1.2 to 1.5 h; AUGC, area under the serum glucose-time curve (serum glucose; listed as GLI): 291.8 ± 48.5 (216.1–429.6) mg·h/dL; Number of AEs considered related to the investigational products ([4]; 35 subjects in safety assessment): five; Cold sweat: number of subjects who reported adverse drug reactions (number of ADRs) ([4]; N = 35): 1 (1); Dizziness: number of subjects who reported adverse drug reactions (number of ADRs) ([4]; N = 35): 1 (1); Hypoglycemia: number of subjects who reported adverse drug reactions (number of ADRs) ([4]; N = 35): 1 (1); Increased blood bilirubin: number of subjects who reported adverse drug reactions (number of ADRs) ([4]; N = 35): 1 (1); Nausea: number of subjects who reported adverse drug reactions (number of ADRs) ([4]; N = 35): 1 (1); CLss/F [1, 9]: 2.7 ± 1 (1.2–5.1) L/h; Ctrough,ss [1, 10]: 8.6 ± 10.9 (0–51.9) μg/L; AUC ([1]; human, plasma, oral, 4 mg): 1.67 ± 0.624 µg·h/mL; Cmax ([1]; human, plasma, oral, 4 mg): 0.327 ± 0.0985 µg/mL; half-life ([1]; human, plasma, oral, 4 mg): 4.7 ± 2.2 h
